Numbering of substitutions follows the chain as printed.
What was measured:
PTP1B (residues 1-301) = target: T1, PTP1B (residues 1-301) (Homo sapiens, UniProt P18031); experiment: Fluorescence affinity measurement of inhibitor binding to PTP1B; settings: binding to PTP1B (wt, 1-301); Table S1
T1 sequence (P18031 1-301): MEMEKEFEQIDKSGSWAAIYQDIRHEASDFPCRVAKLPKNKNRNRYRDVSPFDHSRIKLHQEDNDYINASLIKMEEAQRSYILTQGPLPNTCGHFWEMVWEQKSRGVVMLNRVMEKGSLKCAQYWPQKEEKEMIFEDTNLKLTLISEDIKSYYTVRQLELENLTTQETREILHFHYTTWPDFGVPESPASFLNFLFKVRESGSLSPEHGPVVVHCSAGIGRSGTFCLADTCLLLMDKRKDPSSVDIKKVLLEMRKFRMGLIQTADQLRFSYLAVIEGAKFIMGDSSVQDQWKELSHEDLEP

PTP1BΔ7 (residues 1-284) = target: T2, PTP1BΔ7 (residues 1-284) (Homo sapiens, UniProt P18031); experiment: Fluorescence affinity measurement, PTP1BΔ7; settings: binding to PTP1BΔ7
T2 sequence (P18031 1-284): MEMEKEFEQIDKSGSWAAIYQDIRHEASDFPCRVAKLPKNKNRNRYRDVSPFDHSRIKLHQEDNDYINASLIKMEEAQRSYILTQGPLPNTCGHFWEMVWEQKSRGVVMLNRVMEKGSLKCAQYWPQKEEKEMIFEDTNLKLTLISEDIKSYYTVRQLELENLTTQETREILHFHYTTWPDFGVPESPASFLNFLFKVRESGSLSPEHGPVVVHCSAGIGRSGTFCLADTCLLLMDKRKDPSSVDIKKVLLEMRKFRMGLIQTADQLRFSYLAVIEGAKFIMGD
Outline: (§1)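 Human PTP1B catalytic domain (residues 1-301; Δ7 is 1-284) was expressed in E. coli BL21(DE3) RIL and the His-tag removed with TEV. Protein at 2.5 µM in 50 mM HEPES pH 7.5, 150 mM NaCl, 0.5 mM TCEP was titrated with test compound (0-140 µM), with a DMSO-only control. Fluorescence was read at excitation 280 nm, emission 300-550 nm. KD came from a quadratic single-site fit; triplicate.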

PTP1BYAYA (Y152AY153A) = target: T3, PTP1BYAYA (Y152AY153A) (Homo sapiens, UniProt P18031, Y152A/Y153A); experiment: Fluorescence affinity measurement, PTP1BYAYA; settings: binding to PTP1BYAYA
T3 sequence (P18031 1-301 Y152A/Y153A): T1 sequence (P18031 1-301) with Y152A, Y153A
Outline: as §1

PTP1BN193A [1] = target: T4, PTP1BN193A (Homo sapiens, UniProt P18031, N193A); experiment: Fluorescence affinity measurement, PTP1BN193A; settings: binding to PTP1BN193A
T4 sequence (P18031 1-301 N193A): T1 sequence (P18031 1-301) with N193A
Outline: as §1

PTP1BT178A = target: T5, PTP1BT178A (Homo sapiens, UniProt P18031, T178A); experiment: Fluorescence affinity measurement, PTP1BT178A; settings: binding to PTP1BT178A
T5 sequence (P18031 1-301 T178A): T1 sequence (P18031 1-301) with T178A
Outline: as §1

PTP1BP185G = target: T6, PTP1BP185G (Homo sapiens, UniProt P18031, P185G); experiment: Fluorescence affinity measurement, PTP1BP185G; settings: binding to PTP1BP185G (catalytically dead variant)
T6 sequence (P18031 1-301 P185G): T1 sequence (P18031 1-301) with P185G
Outline: as §1

PTP1BL192A = target: T7, PTP1BL192A (Homo sapiens, UniProt P18031, L192A); experiment: Fluorescence affinity measurement, PTP1BL192A; settings: binding to PTP1BL192A
T7 sequence (P18031 1-301 L192A): T1 sequence (P18031 1-301) with L192A
Outline: as §1

PTP1BN193A [2] = target: T4, PTP1BN193A; experiment: pNPP activity assay with TCS401; type: biochemical
Outline: (§2)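 Freshly prepared enzyme (0.15 µM) in 50 mM HEPES pH 7.5, 150 mM NaCl, 0.5 mM TCEP was run with pNPP (0-6000 µM), with or without test compound at 100 or 300 µM (0.4 or 1.2% DMSO). Reactions ran 30 min at 30°C, were stopped with 0.5 M NaOH and read at 405 nm, minus no-enzyme blanks. Km came from Michaelis-Menten fits and Ki from Km,obs = Km(1+[I]/Ki). Duplicates, repeated 3-6 times.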

PTP1BYAYA = target: T8, PTP1BYAYA (Homo sapiens, UniProt P18031, Y152A/Y153A); experiment: pNPP activity assay with TCS401; type: biochemical
T8 sequence (P18031 1-301 Y152A/Y153A): T1 sequence (P18031 1-301) with Y152A, Y153A
Outline: as §2

PTP1BΔ7 = target: T9, PTP1BΔ7 (Homo sapiens, UniProt P18031); experiment: pNPP activity assay with TCS401; type: biochemical
T9 sequence (P18031 1-284): T2 sequence (P18031 1-284)
Outline: as §2

Compound: O=C(O)C(=O)Nc1sc2c(c1C(=O)O)CCNC2 [TCS401]
- Kd (PTP1B (residues 1-301)): ~26 µM
- Kd (PTP1BΔ7 (residues 1-284)): 33 ± 6 µM
- Kd (PTP1BYAYA (Y152AY153A)): 26 ± 3 µM
- Kd (PTP1BN193A [1]): 37 ± 4 µM
- Kd (PTP1BT178A): 45 ± 3.5 µM
- Kd (PTP1BP185G): 20 ± 0.6 µM
- Kd (PTP1BL192A): 39 ± 6 µM
- Ki (competition between substrate and TCS401) compared with PTP1B (PTP1BN193A [2]): higher Ki values
- Ki (competition between substrate and TCS401) compared with PTP1B (PTP1BYAYA): higher Ki values
- Ki (competition between substrate and TCS401) compared with PTP1B (PTP1BΔ7): higher Ki values
